Measurements from ChEMBL document CHEMBL5325455, “Daphnanes diterpenes from the latex of Hura crepitans L. and their PKCζ-dependent anti-proliferative activity on colorectal cancer cells” (Bioorg Med Chem, 2023).
Active and inactive are the calls of the source. No cut-off for these calls is given here.

Legend:
Caco-2 [1] = test: Cytotoxicity against human Caco-2 cells assessed as cell death; type: functional, cell-based
[2] = Cytotoxicity against HIEC-6 cells assessed as inhibition of cell growth at 1 ug/ml incubated for 48 hrs by MTS assay; type: toxicity, cell-based; details: human, hiec-6, 48 h, dose 1 µg/ml
How it was run: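 HIEC6 cells were grown in OPTIMEM with GlutaMAX, Hepes and 10 ng/mL EGF and seeded at 60 000/well 48 h before dosing. Cells were exposed to 1 µg/mL for 48 h, and viability was read by MTS absorbance at 490 nm versus DMSO; 3 independent experiments, t-test.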

Caco-2 [3] = test: Induction of apoptosis in human Caco-2 cells assessed as increase in active caspase 3 level; type: functional, cell-based
Caco-2 [4] = test: Induction of morphological changes in human Caco-2 cells assessed as cellular aggregates formation at 0.125 ug/ml incubated for 48 hrs by Hoechst 3342 and phalloidin staining based confocal microscopic analysis; type: functional, cell-based; details: dose 0.125 µg/ml
How it was run: (§1)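 Caco-2 cells (40 000/well) were exposed for 48 h, then fixed in 3.7% PFA and permeabilised with Triton X100/BSA. Actin was stained with phalloidin and nuclei with Hoechst 3342, and cells were viewed by confocal microscopy.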

Caco-2 [5] = test: Induction of morphological changes in human Caco-2 cells assessed as densification of cytoskeleton at 1 ug/ml incubated for 48 hrs by Hoechst 3342 and phalloidin staining based confocal microscopic analysis; type: functional, cell-based; details: dose 1.0 µg/ml; how it was run: as §1
Caco-2 [6] = test: Induction of morphological changes in human Caco-2 cells assessed as reorganization of epithelial tissue architecture at 1 ug/ml incubated for 48 hrs by Hoechst 3342 and phalloidin staining based confocal microscopic analysis; type: functional, cell-based; details: dose 1.0 µg/ml; how it was run: as §1
Caco-2 [7] = test: Cytostatic activity against human Caco-2 cells assessed as inhibition of cell growth at 1 ug/ml preincubated for 30 mins with CRT0066854 hydrochloride followed by compound addition and measured after 48 hrs by MTS assay; type: functional, cell-based; details: dose 1.0 µg/ml
How it was run: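 Caco-2 cells were pretreated for 30 min with CRT0066854 hydrochloride (2.5 µM; 0.625 and 1.25 µM also tested), then given compound at 1 µg/mL for 48 h. MTS absorbance was read at 490 nm relative to DMSO controls; n=3, t-test.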

[8] = target: Glycogen synthase kinase-3 beta (Homo sapiens) (UniProt P49841); test: Inhibition of GSK3beta in human Caco-2 cells assessed as increase in phosphorylation at serine 9 residue at 1 ug/ml incubated for 48 hrs by Western blot analysis; type: cell-based; details: dose 1.0 µg/ml
How it was run: (§2)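 Caco-2 cells (0.25 × 10^6/well) were treated at 1 µg/mL for 48 h and lysed in pH 7.4 Tris/NaCl/Triton/EDTA buffer with protease and phosphatase inhibitors. 30 µg protein was run per lane on 4–15% gels and blotted for pSer9-GSK3β, total GSK3β, pSer473-Akt, total Akt and β-catenin, with actin as loading control. Detection was by ECL; n=2, t-test versus DMSO.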

[9] = target: RAC-alpha serine/threonine-protein kinase (Homo sapiens) (UniProt P31749); test: Inhibition of AKT in human Caco-2 cells assessed as reduction in phosphorylation at serine 473 residue at 1 ug/ml incubated for 48 hrs by Western blot analysis; type: cell-based; details: dose 1.0 µg/ml; how it was run: as §2
Caco-2 [10] = test: Upregulation of AKT protein expression in human Caco-2 cells at 1 ug/ml incubated for 48 hrs by Western blot analysis; type: functional, cell-based; details: dose 1.0 µg/ml; how it was run: as §2
Caco-2 [11] = test: Effect on beta-catenin protein expression in human Caco-2 cells at 1 ug/ml incubated for 48 hrs by Western blot analysis; type: functional, cell-based; details: dose 1.0 µg/ml; how it was run: as §2
Caco-2 [12] = test: Effect on phosphorylated MEK at Ser217/221 level in human Caco-2 cells at 1 ug/ml measured after 48 hrs by Western blot analysis; type: functional, cell-based; details: dose 1.0 µg/ml
How it was run: (§3)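 Caco-2 cells (0.25 × 10^6/well) were treated at 1 µg/mL for 48 h, with or without 30 min pretreatment with 2.5 µM CRT0066854. Lysates (30 µg protein) were blotted for pSer217/221-MEK and total MEK, with actin as loading control. Detection was by ECL; n=2, t-test versus DMSO.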

Caco-2 [13] = test: Upregulation of phosphorylated MEK at Ser217/221 level in human Caco-2 cells at 1 ug/ml preincubated for 30 mins with CRT0066854 hydrochloride followed by compound addition and measured after 48 hrs by Western blot analysis; type: functional, cell-based; details: dose 1.0 µg/ml; how it was run: as §3
[14] = system: Colorectal epithelial cell; test: Cytostatic activity against human Colorectal epithelial cells isolated from left colon of patient with sigmoido-vaginal fistula for diverticulitis cultured as organoids at 1 ug/ml incubated for 48 hrs by CellTiter-Glo luminescence assay; type: functional, cell-based; details: dose 1.0 µg/ml
How it was run: (§4)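 Primary colonic epithelial cells (3 control and 2 CRC patients) were expanded as organoids or spheroids in Matrigel with EGF/noggin/Wnt3a/R-spondin medium. Single cells were seeded at 2500/well and allowed 48 h to form colonoids, then exposed for 48 h at 0.01, 0.1 or 1 µg/mL, with 5FdU at 1 µg/mL as positive control. Viability was read by CellTiter-Glo luminescence versus DMSO or medium control.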

[15] = system: Colorectal epithelial cell; test: Cytostatic activity against human Colorectal epithelial cells isolated from left colon of patient with recurrent diverticulitis cultured as organoids at 1 ug/ml incubated for 48 hrs by CellTiter-Glo luminescence assay; type: functional, cell-based; details: dose 1.0 µg/ml; how it was run: as §4
[16] = system: Colorectal epithelial cell; test: Cytostatic activity against human Colorectal epithelial cells isolated from patient with well-differentiated colonic adenocarcinoma cultured as organoids at 1 ug/ml incubated for 48 hrs by CellTiter-Glo luminescence assay; type: functional, cell-based; details: dose 1.0 µg/ml; how it was run: as §4
[17] = (§5) Cytostatic activity against human Colorectal epithelial cells isolated from patient with well-differentiated colonic adenocarcinoma cultured as organoids assessed as inhibition of cell growth at 0.1 ug/ml incubated for 48 hrs by CellTiter-Glo luminescence assay relative to control; type: functional; how it was run: as §4
[18] = as §5, with “adenocarcinoma and undergone nine courses of chemotherapy” for “adenocarcinoma”; type: functional; how it was run: as §4
Caco-2 [19] = test: Cytostatic activity against human Caco-2 cells assessed as inhibition of cell growth at 1 ug/ml preincubated for 15 mins with PKCalpha inhibitor, Go6976 followed by compound addition and measured after 48 hrs by MTS assay; type: functional, cell-based; details: dose 1.0 µg/ml
How it was run: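 Caco-2 cells (40 000/well) were pretreated with 0.2 µM Gö6976 for 15 min, then given compound at 1 µg/mL for 48 h. MTS absorbance was read at 490 nm and activity calculated relative to DMSO controls; triplicates, 1–3 independent experiments, two-way ANOVA.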

Caco-2 [20] = test: Induction of morphological changes in human Caco-2 cells assessed as cellular aggregation at 1 ug/ml preincubated for 15 mins with PKCalpha inhibitor, Go6976 followed by compound addition and measured after 48 hrs by immunostaining based confocal microscopic analysis; type: functional, cell-based; details: dose 1.0 µg/ml
How it was run: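 Caco-2 cells were given 0.2 µM Gö6976 for 15 min before compound at 1 µg/mL for 48 h. PKCα was immunostained, nuclei and cytoskeleton were labelled, and cells were imaged by confocal microscopy (20X objective) in duplicate from one experiment.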

Caco-2 [21] = test: Downregulation of PKCalpha expression in human Caco-2 cells at 1 ug/ml incubated for 48 hrs by immunostaining based confocal microscopic analysis; type: functional, cell-based; details: dose 1.0 µg/ml
How it was run: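 Caco-2 cells were seeded at 40 000/well and treated for 48 h as in the viability assay. They were fixed in 3.7% PFA for 20 min and permeabilised in HBSS/0.5% Triton X100/1% BSA. Anti-PKCζ (1/50) or anti-PKCα (1/200) was applied overnight at 4°C, then Alexa 488 secondary for 45 min. Phalloidin and Hoechst counterstained the cells before confocal imaging; PKCα signal was quantified by immunofluorescence.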

RAC-alpha serine/threonine-protein kinase (Homo sapiens), sequence (P31749 whole entry): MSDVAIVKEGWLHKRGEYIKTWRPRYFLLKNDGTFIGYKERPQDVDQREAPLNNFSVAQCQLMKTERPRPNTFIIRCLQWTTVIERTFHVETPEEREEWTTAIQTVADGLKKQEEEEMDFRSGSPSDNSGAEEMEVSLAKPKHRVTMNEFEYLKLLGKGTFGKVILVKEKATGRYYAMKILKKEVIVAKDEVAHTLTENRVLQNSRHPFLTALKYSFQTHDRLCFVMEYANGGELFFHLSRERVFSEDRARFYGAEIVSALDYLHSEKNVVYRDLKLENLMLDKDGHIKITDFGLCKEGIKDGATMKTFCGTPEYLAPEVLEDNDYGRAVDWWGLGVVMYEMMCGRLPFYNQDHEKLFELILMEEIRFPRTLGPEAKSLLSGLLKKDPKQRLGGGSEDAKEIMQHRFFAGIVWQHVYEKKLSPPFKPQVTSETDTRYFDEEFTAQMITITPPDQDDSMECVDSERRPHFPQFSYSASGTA
Glycogen synthase kinase-3 beta (Homo sapiens), sequence (P49841 whole entry, looked up): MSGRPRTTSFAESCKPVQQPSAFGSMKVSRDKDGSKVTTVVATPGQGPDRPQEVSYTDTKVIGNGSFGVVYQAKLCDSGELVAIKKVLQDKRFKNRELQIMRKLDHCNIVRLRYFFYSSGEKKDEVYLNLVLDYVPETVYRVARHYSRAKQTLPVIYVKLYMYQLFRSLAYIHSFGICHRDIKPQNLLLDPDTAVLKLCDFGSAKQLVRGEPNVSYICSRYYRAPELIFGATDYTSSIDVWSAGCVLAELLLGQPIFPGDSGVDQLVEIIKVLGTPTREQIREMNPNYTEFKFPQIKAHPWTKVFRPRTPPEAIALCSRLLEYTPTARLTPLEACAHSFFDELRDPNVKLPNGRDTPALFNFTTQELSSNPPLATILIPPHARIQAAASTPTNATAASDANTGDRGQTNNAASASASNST

Row | Compound | Activity (Caco-2 [1]) | Activity [2] | Activity (Caco-2 [3]) | Activity (Caco-2 [4]) | Activity (Caco-2 [5]) | Activity (Caco-2 [6]) | Activity (Caco-2 [7]) | inhibition [8] | inhibition [9] | Activity (Caco-2 [10]) | Activity (Caco-2 [11]) | Activity (Caco-2 [12]) | Activity (Caco-2 [13]) | Activity [14] | Activity [15] | Activity [16] | inhibition at 0.1 µg/mL [17] | inhibition at 0.1 µg/mL [18] | Activity (Caco-2 [19]) | Activity (Caco-2 [20]) | also measured
1 | C=C(C)[C@]12C[C@@H](C)[C@@]34O[C@](/C=C/C=C/CCCCCCCCC)(O[C@@H]1[C@@H]3[C@@H]1O[C@]1(CO)[C@@H](O)[C@]1(O)C(=O)C(C)=C[C@H]14)O2 | inactive | Non-Toxic | inactive | Active | Active | Active | inactive | Active | Active | Active | inactive | inactive | Active | Active | Active | Active | 40% | 40% | Active | Active | Activity (Caco-2 [21]): Active
2 | C=C(C)[C@]12C[C@@H](C)[C@@]34O[C@](/C=C/[C@@H]5O[C@H]5CCCCCCCCC)(O[C@@H]1[C@@H]3[C@@H]1O[C@]1(CO)[C@@H](O)[C@]1(O)C(=O)C(C)=C[C@H]14)O2 | inactive | Non-Toxic | inactive | Active | Active | Active | inactive | Active | Active | Active | inactive | inactive | Active | Active | Active | Active | 40% | 40% | Active | Active | Activity (Caco-2 [21]): Active
